# Experimental data taken from ChEMBL document CHEMBL1144326, “Exploring the active site of phenylethanolamine N-methyltransferase with 3-hydroxyethyl- and 3-hydroxypropyl-7-substituted-1,2,3,4-tetrahydroisoquinolines” (Bioorg Med Chem Lett, 2005).
# Target: T1, Alpha-2A adrenergic receptor (Homo sapiens, UniProt P08913)
# T1 sequence (P08913 whole entry): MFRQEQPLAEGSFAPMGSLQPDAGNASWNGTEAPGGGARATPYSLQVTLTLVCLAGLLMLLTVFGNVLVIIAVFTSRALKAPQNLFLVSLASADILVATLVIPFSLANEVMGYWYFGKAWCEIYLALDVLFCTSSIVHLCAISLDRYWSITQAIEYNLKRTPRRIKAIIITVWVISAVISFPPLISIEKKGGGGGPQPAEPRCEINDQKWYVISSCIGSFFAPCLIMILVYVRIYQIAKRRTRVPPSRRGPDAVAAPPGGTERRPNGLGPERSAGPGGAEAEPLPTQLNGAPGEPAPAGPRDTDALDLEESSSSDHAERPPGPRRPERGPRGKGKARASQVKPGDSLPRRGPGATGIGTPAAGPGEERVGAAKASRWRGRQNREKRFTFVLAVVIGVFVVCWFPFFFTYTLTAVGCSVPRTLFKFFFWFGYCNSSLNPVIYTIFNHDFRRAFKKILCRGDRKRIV
# Assay: Binding affinity against human alpha 2A adrenergic receptor in CHO cells using [3H]RX-821002 as radioligand
# Assay type: cell-based
# Outline: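 Membranes from CHO cells stably transfected with human α2A-adrenoceptor; [³H]RX821002 at 0.2 nM as radioligand; nonspecific binding defined with (−)-norepinephrine; displacement of radioligand measured.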
row,pKi,Compound
1,3.4,O=[N+]([O-])c1ccc2c(c1)CNC(C(F)(F)F)C2 (centres undefined)
2,4.35,FC(F)(F)C1Cc2ccc(Br)cc2CN1 (centres undefined)
3,3.6,O=[N+]([O-])c1ccc2c(c1)CNC(C(F)F)C2 (centres undefined)
4,3.9,O=[N+]([O-])c1ccc2c(c1)CNC(CO)C2 (centres undefined)
5,3.2,O=[N+]([O-])c1ccc2c(c1)CNC(CF)C2 (centres undefined)

row,Compound,pKi
1,NS(=O)(=O)c1ccc2c(c1)CNCC2,3.4
2,O=[N+]([O-])c1ccc2c(c1)CNCC2,3.2
3,Clc1ccc2c(c1Cl)CNCC2,6.52
4,CC1Cc2ccc([N+](=O)[O-])cc2CN1 (centres undefined),4.84

# Target: T2, Adrenergic receptor alpha-2 (Rattus norvegicus, UniProt P22086+P19328+P22909)
# T2 sequence (P22086 whole entry): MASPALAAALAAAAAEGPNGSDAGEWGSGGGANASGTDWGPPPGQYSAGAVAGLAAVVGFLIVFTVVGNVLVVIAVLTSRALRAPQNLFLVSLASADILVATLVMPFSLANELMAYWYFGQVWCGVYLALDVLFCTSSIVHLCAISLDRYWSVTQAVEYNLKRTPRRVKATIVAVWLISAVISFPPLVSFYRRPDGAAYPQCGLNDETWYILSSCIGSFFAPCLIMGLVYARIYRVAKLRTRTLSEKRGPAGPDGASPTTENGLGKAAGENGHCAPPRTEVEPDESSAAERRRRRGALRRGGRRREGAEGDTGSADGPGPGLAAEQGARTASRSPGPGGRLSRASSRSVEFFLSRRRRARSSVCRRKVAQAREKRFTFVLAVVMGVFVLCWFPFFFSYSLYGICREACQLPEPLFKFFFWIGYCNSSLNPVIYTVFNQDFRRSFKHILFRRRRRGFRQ
# T2 sequence (P19328 whole entry): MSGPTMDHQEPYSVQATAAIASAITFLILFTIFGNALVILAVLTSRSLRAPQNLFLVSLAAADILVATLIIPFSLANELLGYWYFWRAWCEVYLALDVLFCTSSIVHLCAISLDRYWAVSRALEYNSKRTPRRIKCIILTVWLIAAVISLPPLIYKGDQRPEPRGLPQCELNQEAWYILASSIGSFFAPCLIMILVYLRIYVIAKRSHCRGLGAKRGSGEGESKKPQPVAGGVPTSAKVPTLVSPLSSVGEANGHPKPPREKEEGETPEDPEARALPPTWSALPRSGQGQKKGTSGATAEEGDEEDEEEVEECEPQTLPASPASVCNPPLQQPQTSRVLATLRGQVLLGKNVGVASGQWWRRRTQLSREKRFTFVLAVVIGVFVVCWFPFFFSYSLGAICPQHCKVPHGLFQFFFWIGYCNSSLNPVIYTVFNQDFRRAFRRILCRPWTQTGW
# T2 sequence (P22909 whole entry): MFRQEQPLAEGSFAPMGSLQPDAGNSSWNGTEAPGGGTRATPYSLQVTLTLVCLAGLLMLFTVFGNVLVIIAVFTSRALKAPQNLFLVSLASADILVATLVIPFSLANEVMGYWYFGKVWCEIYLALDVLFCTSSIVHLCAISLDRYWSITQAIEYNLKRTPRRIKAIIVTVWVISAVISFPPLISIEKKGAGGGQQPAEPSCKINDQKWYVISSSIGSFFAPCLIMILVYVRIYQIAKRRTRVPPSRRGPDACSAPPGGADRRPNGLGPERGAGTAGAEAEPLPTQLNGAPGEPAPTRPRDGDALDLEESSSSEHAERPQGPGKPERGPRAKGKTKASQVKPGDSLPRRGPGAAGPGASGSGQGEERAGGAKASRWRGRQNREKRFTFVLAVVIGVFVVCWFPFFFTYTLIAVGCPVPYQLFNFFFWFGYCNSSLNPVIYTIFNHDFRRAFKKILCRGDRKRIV
# Assay: Binding affinity against alpha 2 adrenergic receptor in rat cortex using [3H]clonidine as radioligand
# Assay type: tissue-based
row,Ki [µM],Compound
1,59,O=[N+]([O-])c1ccc2c(c1)CNC(CCCO)C2 (centres undefined)
2,46,O=[N+]([O-])c1ccc2c(c1)CNC(CCO)C2 (centres undefined)
3,4.8,OCCCC1Cc2ccc(Br)cc2CN1 (centres undefined)
4,1.3,OCCC1Cc2ccc(Br)cc2CN1 (centres undefined)
5,1,OCC1Cc2ccc(Br)cc2CN1 (centres undefined)
